By MIC is commonly meant the lowest concentration that inhibits growth of the organism. A lower MIC goes with inhibition by little substance.

For the assay, the system named is Staphylococcus aureus. Put plainly: Antibacterial activity against methicilin-resistant Staphylococcus aureus USA300 FPR3757 incubated for 20 to 24 hrs by microbroth dilution assay. In kind it is functional. The settings on record: time hrs 20-24. An outline of the steps:
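Broth microdilution per EUCAST in Mueller-Hinton broth. Inoculum 5.0·10^5 CFU/mL, prepared from overnight single-colony cultures at OD600 0.1 then diluted 100x. Final compound concentrations 0.015–16 µg/mL. Incubation at 37 °C for 20–24 h, protected from light. MIC is the lowest concentration with no visible growth. Each replicate uses three cultures; n = 2–3.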
(In general: Dilution methods test growth across graded concentrations, often in twofold steps.)

Values after ≈ are worked out from the molar mass of the structure shown.

Turning to `C=C[C@]1(C)C[C@@H](OC(=O)Cn2cc(-c3ccccc3Cn3cnc4c(N(CC)CC)ncnc43)nn2)[C@]2(C)[C@H](C)CC[C@]3(CCC(=O)[C@H]32)[C@@H](C)[C@@H]1O`, the MIC came to 1 µg/mL (≈ 1.41 µM). In the case of `C=C[C@]1(C)C[C@@H](OC(=O)Cn2cc(-c3cccc(-n4cnc5c(N)ncnc54)c3)nn2)[C@]2(C)[C@H](C)CC[C@]3(CCC(=O)[C@H]32)[C@@H](C)[C@@H]1O` it was 0.06 µg/mL (≈ 0.0939 µM); in that of `C=C[C@]1(C)C[C@@H](OC(=O)Cn2cc(-c3cccc(N)c3)nn2)[C@]2(C)[C@H](C)CC[C@]3(CCC(=O)[C@H]32)[C@@H](C)[C@@H]1O`, 1 µg/mL (≈ 1.92 µM); in that of `C=C[C@]1(C)C[C@@H](OC(=O)Cn2cc(-c3cccc(Cn4cc(C)c(=O)[nH]c4=O)c3)nn2)[C@]2(C)[C@H](C)CC[C@]3(CCC(=O)[C@H]32)[C@@H](C)[C@@H]1O`, 1 µg/mL (≈ 1.55 µM). For the molecule `C=C[C@]1(C)C[C@@H](OC(=O)Cn2cc(-c3ccc(Cn4cnc5c(N(CC)CC)ncnc54)cc3)nn2)[C@]2(C)[C@H](C)CC[C@]3(CCC(=O)[C@H]32)[C@@H](C)[C@@H]1O`, the MIC was 0.25 µg/mL (≈ 0.353 µM). The figure for `C=C[C@]1(C)C[C@@H](OC(=O)Cn2cc(-c3ccccc3CN)nn2)[C@]2(C)[C@H](C)CC[C@]3(CCC(=O)[C@H]32)[C@@H](C)[C@@H]1O` is 4 µg/mL (≈ 7.48 µM); for `C=C[C@]1(C)C[C@@H](OC(=O)Cn2cc(-c3ccc(Cn4cc(C)c(=O)[nH]c4=O)cc3)nn2)[C@]2(C)[C@H](C)CC[C@]3(CCC(=O)[C@H]32)[C@@H](C)[C@@H]1O` it is 0.13 µg/mL (≈ 0.202 µM); for `C=C[C@]1(C)C[C@@H](OC(=O)Cn2cc(-c3cccc(Cc4ccc(OC)cc4)c3)nn2)[C@]2(C)[C@H](C)CC[C@]3(CCC(=O)[C@H]32)[C@@H](C)[C@@H]1O` it is 16 µg/mL (≈ 25.6 µM). In the case of `C=C[C@]1(C)C[C@@H](OC(=O)Cn2cc(-c3cccc(CN(CC)CC)c3)nn2)[C@]2(C)[C@H](C)CC[C@]3(CCC(=O)[C@H]32)[C@@H](C)[C@@H]1O` it was 2 µg/mL (≈ 3.39 µM).

In turn, `C=C[C@]1(C)C[C@@H](OC(=O)Cn2cc(-c3ccc(CO)cc3)nn2)[C@]2(C)[C@H](C)CC[C@]3(CCC(=O)[C@H]32)[C@@H](C)[C@@H]1O` yielded an MIC of 0.25 µg/mL (≈ 0.467 µM).

The molecule `C=C[C@]1(C)C[C@@H](OC(=O)Cn2cc(-c3ccc(-n4cnc5c(N)ncnc54)cc3)nn2)[C@]2(C)[C@H](C)CC[C@]3(CCC(=O)[C@H]32)[C@@H](C)[C@@H]1O` yielded a minimum inhibitory concentration (MIC) of 0.5 µg/mL (≈ 0.783 µM). The molecule `C=C[C@]1(C)C[C@@H](OC(=O)Cn2cc(-c3ccc(CN4CCN(C)CC4)cc3)nn2)[C@]2(C)[C@H](C)CC[C@]3(CCC(=O)[C@H]32)[C@@H](C)[C@@H]1O` gave an MIC of 4 µg/mL (≈ 6.47 µM). `C=C[C@]1(C)C[C@@H](OC(=O)Cn2cc(-c3cccc(C#N)c3)nn2)[C@]2(C)[C@H](C)CC[C@]3(CCC(=O)[C@H]32)[C@@H](C)[C@@H]1O` yielded a minimum inhibitory concentration (MIC) of 1 µg/mL (≈ 1.88 µM). The figure for `C=C[C@]1(C)C[C@@H](OC(=O)Cn2cc(-c3cccc(Cn4cnc5c(N(CC)CC)nc(N)nc54)c3)nn2)[C@]2(C)[C@H](C)CC[C@]3(CCC(=O)[C@H]32)[C@@H](C)[C@@H]1O` is 0.5 µg/mL (≈ 0.691 µM); for `C=C[C@]1(C)C[C@@H](OC(=O)Cn2cc(-c3cccc(Cn4cnc5c(N)ncnc54)c3)nn2)[C@]2(C)[C@H](C)CC[C@]3(CCC(=O)[C@H]32)[C@@H](C)[C@@H]1O` it is 0.25 µg/mL (≈ 0.383 µM). `C=C[C@]1(C)C[C@@H](OC(=O)Cn2cc(-c3ccc(Cc4ccc(OC)cc4)cc3)nn2)[C@]2(C)[C@H](C)CC[C@]3(CCC(=O)[C@H]32)[C@@H](C)[C@@H]1O` registered an MIC of 8 µg/mL (≈ 12.8 µM). The figure for `C=C[C@]1(C)C[C@@H](OC(=O)Cn2cc(-c3cccc(Cn4cnc5c(N6CCN(C)CC6)ncnc54)c3)nn2)[C@]2(C)[C@H](C)CC[C@]3(CCC(=O)[C@H]32)[C@@H](C)[C@@H]1O` is 0.5 µg/mL (≈ 0.679 µM); for `C=C[C@]1(C)C[C@@H](OC(=O)Cn2cc(-c3ccccc3Cc3ccc(OC)cc3)nn2)[C@]2(C)[C@H](C)CC[C@]3(CCC(=O)[C@H]32)[C@@H](C)[C@@H]1O` it is 2 µg/mL (≈ 3.2 µM); for `C=C[C@]1(C)C[C@@H](OC(=O)Cn2cc(-c3ccc(CN4C(=O)c5ccccc5C4=O)cc3)nn2)[C@]2(C)[C@H](C)CC[C@]3(CCC(=O)[C@H]32)[C@@H](C)[C@@H]1O` it is 0.25 µg/mL (≈ 0.376 µM).

In the case of `C=C[C@]1(C)C[C@@H](OC(=O)Cn2cc(-c3cccc(Cc4cccc(CO)c4)c3)nn2)[C@]2(C)[C@H](C)CC[C@]3(CCC(=O)[C@H]32)[C@@H](C)[C@@H]1O`, it took 1 µg/mL (≈ 1.6 µM) to inhibit growth (MIC).

Regarding `C=C[C@]1(C)C[C@@H](OC(=O)Cn2cc(-c3cccc(CO)c3)nn2)[C@]2(C)[C@H](C)CC[C@]3(CCC(=O)[C@H]32)[C@@H](C)[C@@H]1O`, the MIC is 0.5 µg/mL (≈ 0.933 µM).

As for `C=C[C@]1(C)C[C@@H](OC(=O)Cn2cc(-c3ccc(Cn4cnc5c(NC(=N)N)ncnc54)cc3)nn2)[C@]2(C)[C@H](C)CC[C@]3(CCC(=O)[C@H]32)[C@@H](C)[C@@H]1O`, the MIC was found to be 0.5 µg/mL (≈ 0.72 µM).

Consider `C=C[C@]1(C)C[C@@H](OC(=O)Cn2cc(-c3ccc(Cn4cnc5c(NCCN)ncnc54)cc3)nn2)[C@]2(C)[C@H](C)CC[C@]3(CCC(=O)[C@H]32)[C@@H](C)[C@@H]1O`, for which the MIC came out at 0.5 µg/mL (≈ 0.719 µM).

`C=C[C@]1(C)C[C@@H](OC(=O)Cn2cc(-c3ccccc3)nn2)[C@]2(C)[C@H](C)CC[C@]3(CCC(=O)[C@H]32)[C@@H](C)[C@@H]1O` gave an MIC of 2 µg/mL (≈ 3.96 µM). As to `C=C[C@]1(C)C[C@@H](OC(=O)Cn2cc(-c3cccc(CN4CCN(C)CC4)c3)nn2)[C@]2(C)[C@H](C)CC[C@]3(CCC(=O)[C@H]32)[C@@H](C)[C@@H]1O`, 2 µg/mL (≈ 3.24 µM) was the least that counted as inhibitory (MIC). In the case of `C=C[C@]1(C)C[C@@H](OC(=O)Cn2cc(-c3cccc(CN)c3)nn2)[C@]2(C)[C@H](C)CC[C@]3(CCC(=O)[C@H]32)[C@@H](C)[C@@H]1O`, the MIC came out at 2 µg/mL (≈ 3.74 µM). Consider `C=C[C@]1(C)C[C@@H](OC(=O)Cn2cc(-c3cccc(Cc4cccc(CN(CC)CC)c4)c3)nn2)[C@]2(C)[C@H](C)CC[C@]3(CCC(=O)[C@H]32)[C@@H](C)[C@@H]1O`, for which inhibition of growth (MIC) required 2 µg/mL (≈ 2.94 µM). For the molecule `C=C[C@]1(C)C[C@@H](OC(=O)Cn2cc(-c3cccc(Cn4cnc5c(N(CC)CC)ncnc54)c3)nn2)[C@]2(C)[C@H](C)CC[C@]3(CCC(=O)[C@H]32)[C@@H](C)[C@@H]1O`, the minimal inhibitory concentration (MIC) was 1 µg/mL (≈ 1.41 µM). In the case of `C=C[C@]1(C)C[C@@H](OC(=O)Cn2cc(-c3ccc(CN)cc3)nn2)[C@]2(C)[C@H](C)CC[C@]3(CCC(=O)[C@H]32)[C@@H](C)[C@@H]1O` it was 2 µg/mL (≈ 3.74 µM). The figure for `C=C[C@]1(C)C[C@@H](OC(=O)Cn2cc(-c3ccccc3C#N)nn2)[C@]2(C)[C@H](C)CC[C@]3(CCC(=O)[C@H]32)[C@@H](C)[C@@H]1O` is 0.5 µg/mL (≈ 0.942 µM); for `C=C[C@]1(C)C[C@@H](OC(=O)Cn2cc(-c3ccc(CN(CC)CC)cc3)nn2)[C@]2(C)[C@H](C)CC[C@]3(CCC(=O)[C@H]32)[C@@H](C)[C@@H]1O` it is 4 µg/mL (≈ 6.77 µM). The figure for `C=C[C@]1(C)C[C@@H](OC(=O)Cn2cc(-c3ccccc3Cn3cc(C)c(=O)[nH]c3=O)nn2)[C@]2(C)[C@H](C)CC[C@]3(CCC(=O)[C@H]32)[C@@H](C)[C@@H]1O` is 1 µg/mL (≈ 1.55 µM); for `C=C[C@]1(C)C[C@@H](OC(=O)Cn2cc(-c3ccccc3Cn3cnc4c(N)ncnc43)nn2)[C@]2(C)[C@H](C)CC[C@]3(CCC(=O)[C@H]32)[C@@H](C)[C@@H]1O` it is 0.5 µg/mL (≈ 0.766 µM); for `C=C[C@]1(C)C[C@@H](OC(=O)Cn2cc(-c3ccccc3Cn3cnc4c(N(CC)CC)nc(N)nc43)nn2)[C@]2(C)[C@H](C)CC[C@]3(CCC(=O)[C@H]32)[C@@H](C)[C@@H]1O` it is 0.5 µg/mL (≈ 0.691 µM). For the molecule `C=C[C@]1(C)C[C@@H](OC(=O)Cn2cc(-c3cccc(Cc4ccc(N(CC)CC)cc4)c3)nn2)[C@]2(C)[C@H](C)CC[C@]3(CCC(=O)[C@H]32)[C@@H](C)[C@@H]1O`, the MIC was found to be 8 µg/mL (≈ 12 µM).

(Values after ChEMBL document CHEMBL4699669, “Discovery of a Potent Adenine-Benzyltriazolo-Pleuromutilin Conjugate with Pronounced Antibacterial Activity against MRSA” (J Med Chem, 2020).)
